Data from publication PMC2933382 (Biochemistry, 2010).
Where two headings read alike, the source gives them in different places.

Key:
AeSCP-2 Y30A mutant [1] = molecular target: T1, AeSCP-2 Y30A mutant (Aedes aegypti, UniProt Q86PR3, Y30A); experiment: Ligand competition assay with NBD-cholesterol; assay type: binding
AeSCP-2 W44E mutant [2] = molecular target: T2, AeSCP-2 W44E mutant (Aedes aegypti, UniProt Q86PR3, W44E); experiment: Ligand competition assay with NBD-cholesterol; assay type: binding
AeSCP-2 F32W mutant [3] = molecular target: T3, AeSCP-2 F32W mutant (Aedes aegypti, UniProt Q86PR3, F32W); experiment: Ligand competition assay with NBD-cholesterol; assay type: binding
wild type AeSCP-2 [4] = molecular target: T4, wild type AeSCP-2 (Aedes aegypti, UniProt Q86PR3); experiment: Ligand competition assay with NBD-cholesterol; assay type: binding
T4 sequence (Q86PR3 1-110): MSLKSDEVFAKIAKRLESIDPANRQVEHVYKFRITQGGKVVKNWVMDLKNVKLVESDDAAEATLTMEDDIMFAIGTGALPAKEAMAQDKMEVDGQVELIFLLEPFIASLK

AeSCP-2 F105W mutant [5] = molecular target: T5, AeSCP-2 F105W mutant (Aedes aegypti, UniProt Q86PR3, F105W); experiment: Ligand competition assay with NBD-cholesterol; assay type: binding
AeSCP-2 W44A mutant = AeSCP-2 W44A mutant (Aedes aegypti, UniProt Q86PR3, W44A); experiment: Ligand competition assay with NBD-cholesterol; assay type: binding
AeSCP-2 [6] = molecular target: T6, AeSCP-2 (Aedes aegypti, UniProt Q86PR3); experiment: Initial ligand competition assay; assay type: binding; conditions: Fig. 1; NBD-cholesterol 1.25 µM, competitive ligand 0.005 to 5 µM
T6 sequence (Q86PR3 1-110): T4 sequence (Q86PR3 1-110)

AeSCP-2 M90L mutant [7] = molecular target: T7, AeSCP-2 M90L mutant (Aedes aegypti, UniProt Q86PR3, M90L); experiment: Ligand competition assay with NBD-cholesterol; assay type: binding
[8] = test system: wild type AeSCP-2 denatured in 6.5 M guanidine hydrochloride; experiment: Intrinsic tryptophan fluorescence, denatured protein negative control; assay type: binding, Aedes aegypti; conditions: Fig. 6B
Procedure, shortened: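 Negative control: recombinant AeSCP-2 denatured in 6.5 M guanidine-HCl in 50 mM Tris-HCl, pH 7.4, scanned with and without inhibitor. Excitation at 280 nm; emission read 320–390 nm. Buffer and inhibitor-alone spectra were subtracted to give difference spectra.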

wild type AeSCP-2 [9] = molecular target: T4, wild type AeSCP-2; assay type: binding; conditions: 50 µM SCPI; wild type AeSCP-2 at 10 µM; Fig. 6A
Procedure, shortened: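 Intrinsic Trp (single residue, W44) fluorescence of purified recombinant native AeSCP-2, with and without SCP-2 inhibitor. Run in 100 µL of 50 mM Tris-HCl, pH 8.0, at 25 °C. Excitation at 280 nm; emission scanned 320–390 nm. Difference spectra were made by subtracting buffer and inhibitor-alone spectra.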

AeSCP-2 M90L mutant [10] = molecular target: T7, AeSCP-2 M90L mutant; assay type: binding; conditions: Fig. 6D
AeSCP-2 F9W/W44F mutant [11] = molecular target: T8, AeSCP-2 F9W/W44F mutant (Aedes aegypti, UniProt Q86PR3, F9W/W44F); assay type: binding; conditions: Fig. 6C
AeSCP-2 [12] = molecular target: T6, AeSCP-2; conditions: read-out: IC50 (suppression of NBD-cholesterol binding); cited from earlier work
Aag-2 cells = assay type: cell-based, Aedes aegypti; conditions: for Incorporation of [3H]cholesterol: Fig. 4; for Incorporation of [3H]palmitic acid: Fig. 5
AeSCP-2 F32W mutant [13] = molecular target: T3, AeSCP-2 F32W mutant; experiment: NBD-cholesterol binding to recombinant AeSCP-2 mutant; conditions: 0.5 µM NBD-cholesterol, protein 0.01 to 10 µM, mean (standard deviation)
AeSCP-2 W44E mutant [14] = molecular target: T2, AeSCP-2 W44E mutant; experiment: as above
AeSCP-2 Y30A mutant [15] = molecular target: T1, AeSCP-2 Y30A mutant; experiment: as above
AeSCP-2 F105W mutant [16] = molecular target: T5, AeSCP-2 F105W mutant; experiment: as above; conditions: 0.5 µM NBD-cholesterol, protein 0.01 to 10 µM, mean (standard deviation)
AeSCP-2 F105A mutant = AeSCP-2 F105A mutant (Aedes aegypti, UniProt Q86PR3, F105A); experiment: as above
AeSCP-2 F9W/W44F mutant [17] = molecular target: T8, AeSCP-2 F9W/W44F mutant; experiment: as above
AeSCP-2 wild-type = molecular target: T9, AeSCP-2 wild-type (Aedes aegypti, UniProt Q86PR3); experiment: NBD-cholesterol binding to recombinant AeSCP-2; conditions: wt; 0.5 µM NBD-cholesterol, protein 0.01 to 10 µM; mean (standard deviation)
T9 sequence (Q86PR3 1-110): T4 sequence (Q86PR3 1-110)

AeSCP-2 M90L mutant [18] = molecular target: T7, AeSCP-2 M90L mutant; experiment: NBD-cholesterol binding to recombinant AeSCP-2 mutant
AeSCP-2 F32A mutant = AeSCP-2 F32A mutant (Aedes aegypti, UniProt Q86PR3, F32A); experiment: as above
recombinant AeSCP-2 = conditions: radiolabelled cholesterol; cited from earlier work
[19] = within the lipid bilayer; cited from earlier work

SMILES: CC[C@H](CC[C@@H](C)[C@H]1CC[C@H]2[C@@H]3CC=C4C[C@@H](O)CC[C@]4(C)[C@H]3CC[C@]12C)C(C)C [β-sitosterol]
- EC50 (AeSCP-2 Y30A mutant [1]): 96 nM
- EC50 (AeSCP-2 W44E mutant [2]): 42 nM
- EC50 (AeSCP-2 F32W mutant [3]): 61 nM
- EC50 (wild type AeSCP-2 [4]): 142 nM
- EC50 (AeSCP-2 F105W mutant [5]): 83 nM
- EC50 (AeSCP-2 W44A mutant): 112 nM
- Competition with NBD-cholesterol for binding to AeSCP-2 (AeSCP-2 [6]): also competed with NBD-cholesterol for binding to AeSCP-2
- EC50 (AeSCP-2 M90L mutant [7]): 46 nM

SMILES: COc1cccc(-n2sc3c(c2=S)-c2cc(Cl)ccc2NC3(C)C)c1 [SCPI-2, 8-chloro-2-(3-methoxyphenyl)-4,4-dimethyl-4,5-dihydroisothiazol[5,4-c]quinoline-1(2H)-thione]
- Quenching of tryptophan intrinsic fluorescence, denatured protein [8]: no significant quenching
- Effect on tryptophan intrinsic fluorescence signal (wild type AeSCP-2 [9]): significant decrease
- Effect on tryptophan intrinsic fluorescence (AeSCP-2 M90L mutant [10]): did not affect
- Effect on tryptophan intrinsic fluorescence (AeSCP-2 F9W/W44F mutant [11]): did not affect
- IC50 (AeSCP-2 [12]): < 400 nM

SMILES: [3H]C1C([3H])[C@@]2(C)C(=CC[C@H]3[C@@H]4CC[C@H]([C@H](C)CCCC(C)C)[C@@]4(C)CC[C@@H]32)C[C@H]1O (stereo partly shown) [[^3H]cholesterol, [1,2-^3H (N)]-cholesterol]
- Incorporation of [3H]cholesterol (Aag-2 cells; cells over-expressing AeSCP-2 mutants F32A, W44E, M90L, and F105A): did not increase
- Incorporation of [3H]cholesterol (Aag-2 cells; cells over-expressing wild type AeSCP-2 vs. empty vector): increased significantly

SMILES: C[C@H](CNc1ccc([N+](=O)[O-])c2nonc12)[C@H]1CC[C@H]2[C@@H]3CC=C4C[C@@H](O)CC[C@]4(C)[C@H]3CC[C@]12C [NBD-cholesterol, 22-(N-(7-nitrobenz-2-oxa-1,3-diazol-4-yl)amino)-23,24-bisnor-5-cholen-3β-o]
- Kd (AeSCP-2 F32W mutant [13]): 4940 nM
- Fold of Kd change (AeSCP-2 W44E mutant [14]; W44E vs. wt): 12.35
- Kd (AeSCP-2 W44E mutant [14]; W44E, 0.5 µM NBD-cholesterol, protein 0.01 to 10 µM, mean (standard deviation)): 4200 nM
- Fold of Kd change (AeSCP-2 Y30A mutant [15]; Y30A vs. wt): 0.73
- Kd (AeSCP-2 Y30A mutant [15]; Y30A, 0.5 µM NBD-cholesterol, protein 0.01 to 10 µM, mean (standard deviation)): 250 nM
- Kd (AeSCP-2 F105W mutant [16]): 1320 nM
- Fold of Kd change (AeSCP-2 F105A mutant; F105A vs. wt): 3.38
- Kd (AeSCP-2 F105A mutant; F105A, 0.5 µM NBD-cholesterol, protein 0.01 to 10 µM, mean (standard deviation)): 1150 nM
- Fold of Kd change (AeSCP-2 F9W/W44F mutant [17]; F9W/W44F vs. wt): 2.68
- Kd (AeSCP-2 F9W/W44F mutant [17]; F9W/W44F, 0.5 µM NBD-cholesterol, protein 0.01 to 10 µM, mean (standard deviation)): 910 nM
- Kd (AeSCP-2 wild-type): 340 nM
- Fold of Kd change (AeSCP-2 M90L mutant [18]; M90L vs. wt): 8.09
- Kd (AeSCP-2 M90L mutant [18]; M90L, 0.5 µM NBD-cholesterol, protein 0.01 to 10 µM, mean (standard deviation)): 2750 nM
- Fold of Kd change (AeSCP-2 F32A mutant; F32A vs. wt): 18.71
- Kd (AeSCP-2 F32A mutant; F32A, 0.5 µM NBD-cholesterol, protein 0.01 to 10 µM, mean (standard deviation)): 6360 nM

SMILES: Br.CC(=O)Nc1ccc(Nc2nc(-c3ccc(Cl)c(Cl)c3)cs2)cc1 [SCPI-1, N-4-{[4-(3,4-dichlorophenyl)-1,3-thiazol-2-yl]amino}phenyl)aetamide hydrobromide]
- IC50 (AeSCP-2 [12]): < 400 nM

SMILES: Br.CC(=O)Nc1ccc(Nc2nc(-c3ccc(Cl)c(Cl)c3)cs2)cc1 [SCPI-1]
- Quenching of tryptophan intrinsic fluorescence, denatured protein [8]: no significant quenching
- Effect on tryptophan intrinsic fluorescence signal (wild type AeSCP-2 [9]): significant decrease
- Effect on tryptophan intrinsic fluorescence (AeSCP-2 M90L mutant [10]): still quenched
- Effect on tryptophan intrinsic fluorescence (AeSCP-2 F9W/W44F mutant [11]): still quenched

SMILES: CC(C)CCC[C@@H](C)[C@H]1CC[C@H]2C3=CC=C4C[C@@H](O)CC[C@]4(C)[C@H]3CC[C@]12C [7-dehydrocholesterol]
- Competition with NBD-cholesterol for binding to AeSCP-2 (AeSCP-2 [6]): did not appear to compete

SMILES: [3H]C(CCCCCC)C([3H])CCCCCCCC(=O)O (stereo not shown) [[^3H]palmitic acid, [9,10-^3H]-palmitic acid]
- Incorporation of [3H]palmitic acid (Aag-2 cells; cells transfected with either empty or AeSCP-2 wild type expression vectors): no increase
- Incorporation of [3H]palmitic acid (Aag-2 cells; over-expression of AeSCP-2 mutants): did not affect

SMILES: CCCCCCCCCCCCCCCC(=O)O [palmitic acid]
- EC50 (AeSCP-2 Y30A mutant [1]): 100 nM
- EC50 (AeSCP-2 W44E mutant [2]): 75 nM
- EC50 (AeSCP-2 F32W mutant [3]): 398 nM
- EC50 (wild type AeSCP-2 [4]): 348 nM
- EC50 (AeSCP-2 F105W mutant [5]): 175 nM
- EC50 (AeSCP-2 W44A mutant): 127 nM
- Competition with NBD-cholesterol for binding to AeSCP-2 (AeSCP-2 [6]): also competed with NBD-cholesterol for binding to AeSCP-2
- EC50 (AeSCP-2 M90L mutant [7]): 127 nM

SMILES: CC(C)CCC[C@@H](C)[C@H]1CC[C@H]2[C@@H]3CC=C4C[C@@H](O)CC[C@]4(C)[C@H]3CC[C@]12C [cholesterol]
- EC50 (AeSCP-2 Y30A mutant [1]): 282 nM
- EC50 (AeSCP-2 F32W mutant [3]): 447 nM
- EC50 (wild type AeSCP-2 [4]): 211 nM
- Effect on tryptophan intrinsic fluorescence signal (wild type AeSCP-2 [9]): does not produce a quenching
- EC50 (AeSCP-2 F105W mutant [5]): 474 nM
- Kd (recombinant AeSCP-2): 10 nM
- flip-flop rate t1/2 [19]: 1 to 2 min
- EC50 (AeSCP-2 W44A mutant): 72 nM
- Competition with NBD-cholesterol for binding to AeSCP-2 (AeSCP-2 [6]): competed with the NBD-cholesterol for binding to AeSCP-2 in a dose-dependent fashion
